Experiments:
[1] = target: T1, human tear lipocalin (TL) (Homo sapiens, UniProt P31025, W35Y); test: fluorescence enhancement and blue shift on binding; conditions: TL 4 μM, DAUDA 2 μM, 10 mM sodium phosphate, pH 7.3; fluorescent probe
[2] = target: T1, human tear lipocalin (TL); test: DAUDA fluorescence displacement; assay type: binding
[3] = target: human tear lipocalin (TL) (Homo sapiens, UniProt P31025, I75W/W35Y); test: Trp fluorescence titration, one-site fit; assay type: binding
Summary of the method: (§1)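 Recombinant human TL single-Trp mutants: native Trp replaced by Tyr, one site changed to Trp. Expressed in E. coli BL21(DE3); purified by gel filtration and DEAE chromatography. About 14 μM protein in 10 mM sodium phosphate, pH 7.3, at room temperature, titrated with palmitic acid or its spin-labeled analogue. 2 min equilibration per addition. Excitation 295 nm, emission read at λmax. One-site fit gave apparent Kd and stoichiometry.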

[4] = target: human tear lipocalin (TL) (Homo sapiens, UniProt P31025, M40W/W35Y); test: Trp fluorescence titration, one-site fit; assay type: binding
Summary of the method: as §1

[5] = target: human tear lipocalin (TL) (Homo sapiens, UniProt P31025, W35Y/Y115W); test: Trp fluorescence titration, one-site fit; assay type: binding
Summary of the method: as §1

[6] = target: human tear lipocalin (TL) (Homo sapiens, UniProt P31025, C119W/W35Y); test: Trp fluorescence titration, one-site fit; assay type: binding
Summary of the method: as §1

[7] = target: human tear lipocalin (TL) (Homo sapiens, UniProt P31025, L67W/W35Y); test: Trp fluorescence titration, one-site fit; assay type: binding
Summary of the method: as §1

[8] = target: human tear lipocalin (TL) (Homo sapiens, UniProt P31025, T55W/W35Y); test: Trp fluorescence titration, one-site fit; assay type: binding
Summary of the method: as §1

[9] = target: human tear lipocalin (TL) (Homo sapiens, UniProt P31025, L86W/W35Y); test: Trp fluorescence titration, one-site fit; assay type: binding
Summary of the method: as §1

[10] = target: human tear lipocalin (TL) (Homo sapiens, UniProt P31025, I106W/W35Y); test: Trp fluorescence titration, one-site fit; assay type: binding
Summary of the method: as §1

[11] = target: human tear lipocalin (TL) (Homo sapiens, UniProt P31025, G121W/W35Y); test: Trp fluorescence titration, one-site fit; assay type: binding
Summary of the method: as §1

[12] = target: human tear lipocalin (TL) (Homo sapiens, UniProt P31025, L123W/W35Y); test: Trp fluorescence titration, one-site fit; assay type: binding
Summary of the method: as §1

T1 sequence (P31025 19-176 W35Y): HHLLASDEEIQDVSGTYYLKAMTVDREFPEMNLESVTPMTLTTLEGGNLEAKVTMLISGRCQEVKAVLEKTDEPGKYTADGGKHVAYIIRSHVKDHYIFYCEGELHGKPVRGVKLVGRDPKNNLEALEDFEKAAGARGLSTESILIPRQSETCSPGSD
human tear lipocalin (TL) (Homo sapiens, UniProt P31025, W35Y/Y115W), sequence (P31025 19-176 W35Y/Y115W): as the sequence (P31025 19-176 W35Y) above, with Y97W counted along it
human tear lipocalin (TL) (Homo sapiens, UniProt P31025, C119W/W35Y), sequence (P31025 19-176 W35Y/C119W): as the sequence (P31025 19-176 W35Y) above, with C101W counted along it
human tear lipocalin (TL) (Homo sapiens, UniProt P31025, L86W/W35Y), sequence (P31025 19-176 W35Y/L86W): as the sequence (P31025 19-176 W35Y) above, with L68W counted along it
human tear lipocalin (TL) (Homo sapiens, UniProt P31025, G121W/W35Y), sequence (P31025 19-176 W35Y/G121W): as the sequence (P31025 19-176 W35Y) above, with G103W counted along it
human tear lipocalin (TL) (Homo sapiens, UniProt P31025, L67W/W35Y), sequence (P31025 19-176 W35Y/L67W): as the sequence (P31025 19-176 W35Y) above, with L49W counted along it
human tear lipocalin (TL) (Homo sapiens, UniProt P31025, I106W/W35Y), sequence (P31025 19-176 W35Y/I106W): as the sequence (P31025 19-176 W35Y) above, with I88W counted along it
human tear lipocalin (TL) (Homo sapiens, UniProt P31025, M40W/W35Y), sequence (P31025 19-176 W35Y/M40W): as the sequence (P31025 19-176 W35Y) above, with M22W counted along it
human tear lipocalin (TL) (Homo sapiens, UniProt P31025, I75W/W35Y), sequence (P31025 19-176 W35Y/I75W): as the sequence (P31025 19-176 W35Y) above, with I57W counted along it
human tear lipocalin (TL) (Homo sapiens, UniProt P31025, T55W/W35Y), sequence (P31025 19-176 W35Y/T55W): as the sequence (P31025 19-176 W35Y) above, with T37W counted along it
human tear lipocalin (TL) (Homo sapiens, UniProt P31025, L123W/W35Y), sequence (P31025 19-176 W35Y/L123W): as the sequence (P31025 19-176 W35Y) above, with L105W counted along it

| IC50 [2] [nM] | Kd [3] [nM] | Kd [4] [nM] | Kd [5] [nM] | Kd [6] [nM] | Kd [7] [nM] | Kd [8] [nM] | Kd [9] [nM] | Kd [10] [nM] | Kd [11] [nM] | Kd [12] [nM] | SMILES | fluorescence enhancement and blue shift on binding [1] |
| --- | --- | --- | --- | --- | --- | --- | --- | --- | --- | --- | --- | --- |
| – | – | – | – | – | – | – | – | – | – | – | CN(C)c1cccc2c(S(=O)(=O)NCCCCCCCCCCC(=O)O)cccc12 [DAUDA, 11-((5-dimethylaminonaphthalene-1-sulfonyl)amino)undecanoic acid] | DAUDA increases significantly and exhibits a blue shift ... when bound to TL |
| 12600 | – | – | – | – | – | – | – | – | – | – | CCCCCCCCCCCC(=O)O [LA] | – |
| 2300 | 500 ± 100 | 900 ± 200 | 400 ± 100 | 2800 ± 500 | 2300 ± 200 | 5800 ± 600 | 300 ± 100 | 500 ± 200 | 300 ± 100 | 500 ± 100 | CCCCCCCCCCCCCCCC(=O)O [PA] | – |

From PMC4902112 (Biochemistry, 2009)
